Screening results deposited in PubChem BioAssay by several laboratories.
Runt-SMMHC FRET: inhibitors of RUNX1 Runt–CBFb-SMMHC binding, primary screen, biochemical, FRET, Cerulean-Runt, Venus-CBFb-SMMHC, uHTS. Cerulean-Runt/Venus-CBFb-SMMHC FRET ratio 530/480, 1 h. actives 0.74% (n = 220,000). Runt-related transcription factor 1 (Homo sapiens) + Core-binding factor subunit beta …. inhibition, % at 20 µM;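 active means mean inhibition across duplicate retests at 20 µM reaching about 50%, limit read from the data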;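 further: 0% = DMSO wells and 100% = wells with excess untagged CBFb-SMMHC; inhibitors lower the FRET ratio by blocking Runt binding to CBFb-SMMHC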
AI-2 QS modul: Vibrio harveyi AI-2 quorum sensing modulators, primary screen, JMH597 strain, luminescence/OD600 ratio. AID 2094, 2009. activity change, % at 7.5 µM. Vibrio harveyi JMH597 AI-2 luminescence/OD600 ratio, 9 h; stronger effect = lower value; strain lacks LuxN and CqsS sensors; 0 = neutral-control median. actives 0.4% (n = 300,000); in the data active means activity change below about -75%, passing the limit was not always enough; inconclusive means no clear call, values can overlap the other calls;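 further: luminescence divided by OD600 gain over 9 h not by final OD600 alone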
RanGTP-Impb inh: inhibitors of RanGTP-importin-beta interaction, primary screen, biochemical, FRET, CFP-Ran, YFP-importin-beta, homogeneous | Ran GTPase (GTP-bound) - importin-beta complex | cell-free CFP-Ran/YFP-importin-beta FRET ratio | inhibition, % (test concentration not listed) | actives 1.1% (n = 300,000) | AID 2216, 2009;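 active means more than half of the replicate wells show a fall in the fluorescence ratio signal beyond about 16%, limit read from the data, passing the limit was not always enough; inconclusive means exactly half of the replicate wells pass the set limit; inactive means fewer than half of replicates pass the limit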;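 further: 0% = DMSO wells and 100% = Ran loaded with GDP instead of GTP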
KLK7 zymogen act: proKLK7 zymogen activators, primary screen, biochemical, fluorescence intensity | Kallikrein-7 (Homo sapiens), P49862 | purified proKLK7, EDANS-DABCYL substrate fluorescence; 100% is mature enzyme control, 0% vehicle | activation, % at 7 µM | actives 0.9% (n = 370,000) | AID 652039, 2013;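 active means activation above the mean of all tested compounds plus 3 SD, computed per campaign excluding outliers beyond control limits, cut at about 13% in these data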
Target sequence (P49862 whole entry, looked up): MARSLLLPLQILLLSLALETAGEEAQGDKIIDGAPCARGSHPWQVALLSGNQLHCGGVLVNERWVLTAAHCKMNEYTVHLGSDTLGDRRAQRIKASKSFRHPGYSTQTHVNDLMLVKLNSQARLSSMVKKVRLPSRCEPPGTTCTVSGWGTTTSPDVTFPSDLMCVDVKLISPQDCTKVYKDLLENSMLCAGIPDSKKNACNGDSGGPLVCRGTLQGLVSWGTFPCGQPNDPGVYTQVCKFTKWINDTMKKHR
Wee1 degr inh: Wee1 degradation inhibitors, primary screen, cell-based, HeLa, Wee1K328M-luciferase, luminescence | Wee1-like protein kinase (Homo sapiens), P30291 | HeLa Luc-Wee1K328M stability; 100% = proteasome inhibitor MG132 effect | reporter increase, % at 5 µM | actives 1.2% (n = 220,000);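 active means activation above the mean of all tested compounds plus 3 SD, set per screening run, cut at about 8.8% in these data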;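 further: cells exposed to compound for 20 h before luminescence read; 0% = DMSO alone and 100% = MG132 at 30 µM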
Runt-CBFb FRET: inhibitors of RUNX1 Runt–CBFb binding, primary screen, biochemical, FRET, Cerulean-Runt, Venus-CBFb, uHTS; Runt-related transcription factor 1 (Homo sapiens) + Core-binding factor subunit beta …; Cerulean-Runt/Venus-CBFb FRET ratio 530/480, 1 h; inhibition, % at 20 µM; actives 0.46% (n = 220,000); AID 1496, 2009;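 active means inhibition over about 50% at 20 µM in the single-dose screen, limit read from the data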;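 further: 0% = DMSO wells and 100% = excess unlabeled CBFb competitor control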
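Assay system: Cerulean-Runt domain fusion protein, energy donor; Signal: fluorescence energy transfer, 422 nm excitation, 530/480 nm emission; Timing: 1 h compound exposure, room temperature; Control set: unlabeled CBFb; Medium: Tris buffer pH 7.5 with salts and BSA; Compound: single test concentration of 20 µM, 1% DMSO final; Probe or stimulus: Venus-CBFb 100 nM.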
KLK7 act conf: proKLK7 zymogen activators, confirmation, biochemical, fluorescence intensity, triplicate. shares compounds with KLK7 zymogen act. purified proKLK7, EDANS-DABCYL substrate fluorescence; scaled: vehicle 0, mature enzyme 100. activation, % at 7 µM. actives 68% (n = 3,200). AID 686949, 2013;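 active means activation, as change over the incubation, above the mean of all tested compounds plus 3 SD, cut at about 13% in these data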
EDANS-DABCYL int: EDANS-DABCYL substrate optical interference, artefact control for kallikrein-7 zymogen activator project, biochemical, fluorescence intensity, high throughput. actives 80% (n = 3,200). no enzyme, 4 h; solvent 0%, active enzyme control 100%. activation, % at 7 µM. shares compounds with KLK7 zymogen act;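 active means activation above the all-compound mean plus 3 SD, ignoring values outside control-based bounds, cut at about 4.8% in these data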;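 further: value is the 4 h activation minus the activation read at time zero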
EDANS interf: EDANS fluorescence interference in dose response, no enzyme; EDANS-DABCYL peptide fluorescence interference; EC50, µM; actives 20% (n = 250); AID 720493; shares compounds with KLK7 zymogen act;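 active means compounds that raise the fluorescence signal in this interference counterscreen, with EC50 at or below 10 µM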;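 further: intact quenched peptide substrate alone read at 355 nm excitation and 520 nm emission; signal is fluorescence gain from T0 to T4 after four hours at room temperature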
* hit, by the source's call; i = inactive; u = inconclusive; x = not tested or not shown. Compounds with a hit are over-represented: about 2.9% of the library has one in this group of screens.

SMILES	Runt-SMMHC FRET	AI-2 QS modul	RanGTP-Impb inh	KLK7 zymogen act	Wee1 degr inh	Runt-CBFb FRET	KLK7 act conf	EDANS-DABCYL int	others
CCCn1c(=NC(C)=O)c(C#N)cc2c(=O)n3cccc(C)c3nc21	x	x	x	x	-3	x	x	x
O=C(Nc1nccs1)c1cc(-c2ccco2)nc2ccccc12	1	36	7	15*	4	-10	1	-2
COCCN(CCOC)Cc1c(O)ccc2c3c(c(=O)oc12)CCC3	93*	16	-2	61*	-2	44	70*	74*
CN(C)/C=C1\C=C2C(=O)c3ccccc3N2C1=O	80	6	-476	14*	-3	-341	72*	66*
O=C(CN(c1ccccc1)S(=O)(=O)c1ccccc1[N+](=O)[O-])NN=C1CCCCCCC1	0	32	-5	0	0	-2	x	x
COc1ccc(-c2onc3ccc(Br)cc23)cc1	-20	17	-8	0	-1	14	x	x
CN1CCc2c(sc(NC(=O)c3cc4cc([N+](=O)[O-])ccc4s3)c2C(N)=O)C1	17	18	4	x	-1	5	x	x
C=CCn1c(SCC(=O)N2CC(C)OC(C)C2)nnc1-c1ccncc1 (configuration not stated)	x	x	x	0	x	x	x	x
O=C(c1ccco1)N1CCN(C(=O)c2cc3c(s2)-c2ccccc2OC3)CC1	-3	11	0	23*	-2	2	4	-67
COc1ccc(C2NC(=O)c3ccccc3N2)c(OC)c1OC (configuration not stated)	x	x	x	33*	x	x	45*	47*
CC1(C)CC(=O)c2cc(OCC(=O)O)ccc2O1	4	34	6	14*	4	2	42*	48*
N#Cc1c(-c2ccco2)cc(-c2ccccn2)nc1N	-64	18	3	13*	0	-24	41*	40*
COc1ccc(-c2cc(C(F)(F)F)nc(SCC(N)=O)n2)cc1	1	24	3	15*	-2	-1	6	6.6*
CCOC(=O)c1nn(-c2ccc(F)cc2)c2nc(-c3ccccc3)c(C#N)c(=O)n12	-3	-4	2	40*	1	-2	138*	146*
CCOC(=O)N[C@H](C(=O)N1CCC[C@H]1C(=O)NC1CCCC1)C1CCCCC1	x	x	x	1	x	x	x	x
COC(=O)C1=CN(C)C=C(C(=O)OC)C1c1ccccc1Cl	83*	22	87*	24*	-3	5	76*	77*
COc1ccc2oc(-c3ccccc3)c(C(=O)O)c2c1	x	23	3	6	x	x	x	x
CC(C)(C)OC(=O)N1CCC[C@@H]1C(=O)N1CCC[C@H]1C(=O)NCc1ccccc1	x	x	x	1	x	x	x	x
CCOC(=O)c1cnc2ccc(Br)cc2c1NCCO	2	13	0	0	-2	0	x	x
COC(=O)c1cc(-c2ccc(OC)cc2)nc2nc(SC)[nH]c(=O)c12	x	13	3	25*	x	x	21*	17*	EDANS interf=>70
CNC(=O)OCc1cocc1COC(=O)NC	x	x	x	42*	x	x	0	0
CCCn1nc(C(=O)Nc2nc3ccccc3[nH]2)c2ccccc2c1=O	3	17	0	0	-2	-5	x	x
CCCc1cc(=O)oc2c(CN(CC)CC)c(O)c(Cl)cc12	129*	3	24*	53*	-1	91*	66*	68*
CC(=NCc1ccco1)c1c(C)[nH]n(-c2nc3ccccc3s2)c1=O	-1	13	u	-2	-2	-2	x	x
O=C(O)CCc1nn2c3ccccc3nc2n(CCN2CCCCC2)c1=O	-3	10	-1	57*	1	-2	15*	13*	EDANS interf=i
SMILES	Runt-SMMHC FRET	AI-2 QS modul	RanGTP-Impb inh	KLK7 zymogen act	Wee1 degr inh	Runt-CBFb FRET	KLK7 act conf	EDANS-DABCYL int	others
COC(=O)C1=C(C)N(C)C(=NCc2ccc3c(c2)OCO3)NC1c1ccc(Cl)cc1 (configuration not stated)	x	x	x	0	x	x	x	x
O=C(O)c1c2c(nc3ccccc13)/C(=C/c1ccc(O)cc1)CC2	86*	29	-10	28*	2	20	68*	70*
O=C(COC(=O)c1ccccc1NCCO)NCC1CCCCC1	x	x	x	21*	x	x	5	5.2*
COC(=O)c1cc2nc(-c3ccccc3)cc(C)n2n1	3	15	-2	5	1	0	x	x
CCc1nn(CC(=O)NCCC2=CCCCC2)c(=O)c2cc3cc(F)ccc3n12	x	23	3	0	x	x	x	x
CC(=O)NC1CCCCN(C)C1=O (configuration not stated)	x	x	x	0	x	x	x	x
CC(=O)NCCCC(=O)NN1C(=S)N(Cc2ccccc2)C(=O)C1CC(=O)Nc1cccc(C)c1 (configuration not stated)	3	22	1	0	0	-2	x	x
COc1ccc(NC(=O)CSc2nccn2Cc2ccco2)cc1	x	0	8	0	x	x	x	x
O=C(COC(=O)c1cc(Cl)ccc1O)Nc1cc(C(F)(F)F)ccc1N1CCOCC1	x	x	x	16*	x	x	23*	22*
O=C(O)c1cc2c(s1)-c1ccccc1OC2	0	41	1	34*	1	0	77*	73*
COc1ccc2c3c([nH]c2c1)[C@H]1C[C@H]2[C@H](C[C@@H](O)[C@H](OC)[C@H]2C(=O)O)CN1CC3	x	x	x	40*	x	x	8	11*
COC(=O)[C@]12C[C@H](CC(=O)NCc3cccc4ccccc34)C(=O)N(Cc3ccccc3)C1=C[C@H](C(C)C)O[C@@H]2C1CC1	x	x	x	0	x	x	x	x
Cc1cc(=O)oc2cc(OC(=O)c3nn(C(C)C)c(=O)c4ccccc34)ccc12	90*	16	2	46*	4	42	70*	79*
CC1CN(C2=Nc3cccc4cccc2c34)CC(C)O1 (configuration not stated)	34	43	-6	44*	-1	-49	6	5.7*
Cc1onc(-c2ccccc2Cl)c1C(=O)OCn1nnc2ccccc2c1=O	-8	19	-4	0	5	0	x	x
